Experiments:
Type in all cases: functional
[1] = species on record: Homo sapiens; assay: Compound was evaluated for the inhibitory activity against human platelet aggregation by COL/ADP cartridges at a concentration of 5 x 10 e-3 M; settings: for inhibition at 5000 µM: Homo sapiens
In short: (§1)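 Human whole blood drawn by forearm venipuncture into 3.8% (0.129 M) buffered sodium citrate (1:9 anticoagulant:blood). Aliquots incubated with compound (in 0.1 N NaOH/water 1:10; final 1–5 mM) 37 °C, 30 min, then loaded into PFA-100 cartridge (collagen/epinephrine or collagen/ADP). Closure time read in seconds; % inhibition calculated against vehicle-treated control blood.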

[2] = species on record: Homo sapiens; assay: Compound was evaluated for the inhibitory activity against human platelet aggregation by COL/ADP cartridges at a concentration of 4 x 10 e-3 M; settings: for inhibition at 4000 µM: Homo sapiens; in short: as §1
[3] = species on record: Homo sapiens; assay: Compound was evaluated for the inhibitory activity against human platelet aggregation by COL/ADP cartridges at a concentration of 2 x 10 e-3 M; in short: as §1
[4] = species on record: Homo sapiens; assay: Compound concentration that cause 50% inhibition of human platelet aggregation by COL/EPI cartridges; in short: as §1
[5] = species on record: Homo sapiens; assay: Compound was evaluated for the inhibitory activity against human platelet aggregation by COL/ADP cartridges at a concentration of 3 x 10 e-3 M; settings: for inhibition at 3000 µM: Homo sapiens; in short: as §1
[6] = species on record: Homo sapiens; assay: Compound was evaluated for the inhibitory activity against human platelet aggregation by COL/ADP cartridges at a concentration of 1 x 10 e-3 M; in short: as §1

Row | Structure (SMILES) | IC50 ([4]; Homo sapiens) | IC50 [4] | Inhibition [1] | Inhibition [2] | inhibition at 2000 µM [3] | Inhibition [5] | inhibition at 1000 µM [6] | inhibition at 5000 µM [1] | inhibition at 4000 µM [2] | inhibition at 3000 µM [5]
1 | CCC(CCCOc1cc(C)ccc1C)C(=O)O (single isomer, unassigned; (+)) | – | 4120 µM | 100% | 0% | – | 0% | – | – | – | –
2 | CCC(CCCOc1cc(C)ccc1C)C(=O)O (stereo in doubt; 5b) | 2420 µM | – | 2.57% | 5.51% | 0% | 3.3% | 0% | – | – | –
3 | CC(=O)Oc1ccccc1C(=O)O [ASPIRIN] | 50 µM | – | – | – | 0% | – | 0% | 17.1% | 6.76% | 0%
4 | Cc1ccc(C)c(OCCCC(C)(C)C(=O)O)c1 [GEMFIBROZIL] | 2670 µM | – | – | – | 2.5% | – | 0% | 100% | 100% | 17%

Continued, in another order:

Row | IC50 ([4]; Homo sapiens) | IC50 [4] | Structure (SMILES) | Inhibition [1] | Inhibition [2] | inhibition at 2000 µM [3] | Inhibition [5] | inhibition at 1000 µM [6] | inhibition at 5000 µM [1] | inhibition at 4000 µM [2] | inhibition at 3000 µM [5]
5 | 3090 µM | – | Cc1ccc(C)c(OCCCC(C)C(=O)O)c1 (single isomer, unassigned; (+)) | 5.36% | 0% | 0% | 0.97% | 0% | – | – | –
6 | – | 2610 µM | Cc1ccc(C)c(OCCCC(C)C(=O)O)c1 (single isomer, unassigned; (-)) | 100% | – | – | 0% | – | – | – | –
7 | – | 2470 µM | Cc1ccc(C)c(OCCCC(C)C(=O)O)c1 (stereo in doubt; 5a) | 24.39% | 4.39% | – | 0.49% | – | – | – | –
